In ChEMBL document CHEMBL1932986, “Synthesis and in vitro antimycobacterial activity of compounds derived from (R)- and (S)-2-amino-1-butanol - The crucial role of the configuration” (Eur J Med Chem, 2012):
Converted amounts (≈) assume the structure as drawn. The source made the active and inactive calls. The calls are words filed in the database; no cut-off is given here.

Tests used:
Assay type in all cases: functional
[1] = system: Mycobacterium tuberculosis; assay: Antimycobacterial activity against Mycobacterium tuberculosis H37Rv after 45 days
How it was run: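 Canetti proportion method. Compound in DMSO is added to Löwenstein–Jensen egg medium before coagulation (30 min, 85 °C), tested at three levels plus a lower one where needed. Tubes are inoculated with H37Rv at 10⁵ cells/ml and incubated 45 days at 37 °C. Colony counts versus drug-free control give percentage inhibition.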

Bacillus subtilis = assay: Antibacterial activity against Bacillus subtilis ATCC 6633 at 50 mg/ml after 24 hrs by agar diffusion test; settings: for zone of inhibition at 50000 µg/mL: ATCC 6633, 24 h, read-out: DIZ
How it was run: (§1)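 Agar diffusion: wells in agar filled with […] DMSO solution of compound at various concentrations; diameter of clear zone around application point measured. Bacteria grown 24 h at 37 °C on nutrient agar. Compounds first screened at 50 mg/ml; those active then tested at lower concentrations. Bracketed value = lowest concentration (mg/ml) giving zone >11 mm, reported only if activity retained at ≤1.25 mg/ml.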

Bacillus = assay: Antibacterial activity against Bacillus idosus B 241 at 50 mg/ml after 24 hrs by agar diffusion test; settings: for zone of inhibition at 50000 µg/mL: B 241, 24 h, read-out: DIZ; how it was run: as §1
Priestia megaterium = assay: Antibacterial activity against Bacillus megaterium NRRL 1353895 at 50 mg/ml after 24 hrs by agar diffusion test; settings: for zone of inhibition at 50000 µg/mL: NRRL 1353895, 24 h, read-out: DIZ; how it was run: as §1
Bacillus mycoides = assay: Antibacterial activity against Bacillus mycoides DSMZ 274 at 50 mg/ml after 24 hrs by agar diffusion test; settings: for zone of inhibition at 50000 µg/mL: DSMZ 274, 24 h, read-out: DIZ; how it was run: as §1
Acinetobacter johnsonii = assay: Antibacterial activity against Acinetobacter johnsonii ATCC 17909 at 50 mg/ml after 24 hrs by agar diffusion test; settings: for zone of inhibition at 50000 µg/mL: ATCC 17909, 24 h, read-out: DIZ; how it was run: as §1
Staphylococcus aureus = assay: Antibacterial activity against Staphylococcus aureus NRRL B 313 at 50 mg/ml after 24 hrs by agar diffusion test; settings: for zone of inhibition at 50000 µg/mL: NRRL B 313, 24 h, read-out: DIZ
How it was run: (§2)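 Agar diffusion: bacteria grown 24 h at 37 °C on nutrient agar. Wells in the agar are filled with […] of compound solution in DMSO at various concentrations. The diameter of the clear zone around the application point is measured. Bracketed values give the lowest concentration (mg/ml) that produces a zone >11 mm. A first screen is run at 50 mg/ml.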

Micrococcus luteus [2] = assay: Antibacterial activity against Micrococcus luteus ATCC 9631 at 50 mg/ml after 24 hrs by agar diffusion test; settings: for zone of inhibition at 50000 µg/mL: ATCC 9631, 24 h, read-out: DIZ; how it was run: as §1
Candida tropicalis = assay: Antifungal activity against Candida tropicalis ATCC 20336 at 50 mg/ml after 72 hrs by agar diffusion test; settings: for zone of inhibition at 50000 µg/mL: ATCC 20336, 72 h, read-out: DIZ
How it was run: (§3)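 Agar diffusion: yeasts grown on yeast peptone dextrose agar and fungi on potato dextrose agar. Wells are filled with […] of compound solution in DMSO at various concentrations, and the clear-zone diameter is measured. Bracketed values give the lowest concentration (mg/ml) that produces a zone >11 mm. A first screen is run at 50 mg/ml.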

Saccharomyces cerevisiae = assay: Antifungal activity against Saccharomyces cerevisiae ATCC 9763 at 50 mg/ml after 72 hrs by agar diffusion test; settings: for zone of inhibition at 50000 µg/mL: ATCC 9763, 72 h, read-out: DIZ; how it was run: as §3
Penicillium chrysogenum = assay: Antifungal activity against Penicillium chrysogenum CECT 2802 at 50 mg/ml after 72 hrs by agar diffusion test; settings: for zone of inhibition at 50000 µg/mL: CECT 2802, 72 h, read-out: DIZ; how it was run: as §3
Bacillus cereus = assay: Antibacterial activity against Bacillus cereus ATCC 11778 at 50 mg/ml after 24 hrs by agar diffusion test; settings: for zone of inhibition at 50000 µg/mL: ATCC 11778, 24 h, read-out: DIZ; how it was run: as §1
Micrococcus luteus [3] = assay: Antibacterial activity against Sarcina lutea ATCC 9341 at 50 mg/ml after 24 hrs by agar diffusion test; settings: for zone of inhibition at 50000 µg/mL: ATCC 9341, 24 h, read-out: DIZ; how it was run: as §2
Escherichia coli = assay: Antibacterial activity against Escherichia coli ATCC 8739 at 50 mg/ml after 24 hrs by agar diffusion test; settings: for zone of inhibition at 50000 µg/mL: ATCC 8739, 24 h, read-out: DIZ; how it was run: as §1

Compound | MIC [1] | diameter of the inhibition zone (DIZ) (Bacillus subtilis) | diameter of the inhibition zone (DIZ) (Bacillus) | diameter of the inhibition zone (DIZ) (Priestia megaterium) | diameter of the inhibition zone (DIZ) (Bacillus mycoides) | diameter of the inhibition zone (DIZ) (Acinetobacter johnsonii) | diameter of the inhibition zone (DIZ) (Staphylococcus aureus) | diameter of the inhibition zone (DIZ) (Micrococcus luteus [2]) | diameter of the inhibition zone (DIZ) (Candida tropicalis) | diameter of the inhibition zone (DIZ) (Saccharomyces cerevisiae) | diameter of the inhibition zone (DIZ) (Penicillium chrysogenum) | zone of inhibition at 50000 µg/mL (Bacillus) | zone of inhibition at 50000 µg/mL (Bacillus mycoides) | zone of inhibition at 50000 µg/mL (Bacillus cereus) | zone of inhibition at 50000 µg/mL (Staphylococcus aureus) | zone of inhibition at 50000 µg/mL (Micrococcus luteus [2]) | diameter of the inhibition zone (DIZ) (Escherichia coli) | zone of inhibition at 50000 µg/mL (Priestia megaterium) | zone of inhibition at 50000 µg/mL (Acinetobacter johnsonii) | zone of inhibition at 50000 µg/mL (Micrococcus luteus [3]) | also measured
CC[C@H](CO)N1C(=O)c2cccc3c(Br)ccc(c23)C1=O | > 14.4 µM | inactive | inactive | inactive | inactive | inactive | inactive | inactive | inactive | inactive | inactive |  |  |  |  |  |  |  |  |  | 
CC[C@H](CO)N(CC(=O)Nc1c(C)cccc1C)CC(=O)Nc1c(C)cccc1C | > 12.2 µM | inactive |  | inactive |  | inactive |  |  | inactive | inactive | inactive | 10 mm | 12 mm | 11 mm | 15 mm | 12 mm | inactive |  |  |  | diameter of the inhibition zone (DIZ) (Micrococcus luteus [3]): inactive
CC[C@H](CO)NCc1cccc2ccccc12 | 21.8 µM (≈ 5 µg/mL) |  |  |  |  |  |  |  |  |  |  | 18 mm | 18 mm | 15 mm | 16 mm | 17 mm |  | 10 mm | 20 mm | 13 mm | zone of inhibition at 50000 µg/mL (Bacillus subtilis): 17 mm; zone of inhibition at 50000 µg/mL (Escherichia coli): 28 mm; zone of inhibition at 50000 µg/mL (Candida tropicalis): 30 mm; zone of inhibition at 50000 µg/mL (Saccharomyces cerevisiae): 32 mm; zone of inhibition at 50000 µg/mL (Penicillium chrysogenum): 22 mm
CC[C@H](CO)NC(=O)c1cccc2ccccc12 | > 20.6 µM | inactive | inactive | inactive | inactive | inactive | inactive | inactive | inactive | inactive | inactive |  |  |  |  |  | inactive |  |  |  | diameter of the inhibition zone (DIZ) (Bacillus cereus): inactive; diameter of the inhibition zone (DIZ) (Micrococcus luteus [3]): inactive
CC[C@H](CO)NCc1ccc2ccccc2c1 | > 21.8 µM |  |  |  |  |  |  |  |  |  |  | 19 mm | 17 mm | 14 mm | 19 mm | 19 mm |  | 17 mm | 17 mm | 17 mm | zone of inhibition at 50000 µg/mL (Bacillus subtilis): 19 mm; zone of inhibition at 50000 µg/mL (Escherichia coli): 22 mm; zone of inhibition at 50000 µg/mL (Candida tropicalis): 10 mm; zone of inhibition at 50000 µg/mL (Saccharomyces cerevisiae): 10 mm; zone of inhibition at 50000 µg/mL (Penicillium chrysogenum): 35 mm
CC[C@H](CO)Nc1cccc(Br)n1 | 20.4 µM (≈ 5 µg/mL) |  |  |  |  |  |  |  |  |  |  | 17 mm | 13 mm | 19 mm | 14 mm | 18 mm |  | 15 mm | 14 mm | 17 mm | zone of inhibition at 50000 µg/mL (Bacillus subtilis): 13 mm; zone of inhibition at 50000 µg/mL (Escherichia coli): 17 mm; zone of inhibition at 50000 µg/mL (Candida tropicalis): 25 mm; zone of inhibition at 50000 µg/mL (Saccharomyces cerevisiae): 10 mm; zone of inhibition at 50000 µg/mL (Penicillium chrysogenum): 17 mm
CC[C@H](CO)NC(=S)Nc1ccccc1 | > 22.3 µM | inactive | inactive |  |  |  | inactive |  |  |  |  |  | 12 mm | 14 mm |  | 12 mm |  | 13 mm | 12 mm | 12 mm | zone of inhibition at 50000 µg/mL (Escherichia coli): 16 mm; zone of inhibition at 50000 µg/mL (Candida tropicalis): 16 mm; zone of inhibition at 50000 µg/mL (Saccharomyces cerevisiae): 15 mm
CC[C@H](CO)NC(=O)Nc1cccc2ccccc12 | > 19.4 µM | inactive | inactive | inactive | inactive | inactive | inactive | inactive | inactive | inactive | inactive |  |  |  |  |  | inactive |  |  |  | diameter of the inhibition zone (DIZ) (Bacillus cereus): inactive; diameter of the inhibition zone (DIZ) (Micrococcus luteus [3]): inactive
CC[C@H](CO)NCc1ccnc2ccccc12 | 21.7 µM (≈ 5 µg/mL) |  |  |  |  |  |  |  |  |  |  | 12 mm | 16 mm | 13 mm | 14 mm | 10 mm |  | 11 mm | 13 mm | 13 mm | zone of inhibition at 50000 µg/mL (Bacillus subtilis): 10 mm; zone of inhibition at 50000 µg/mL (Escherichia coli): 20 mm; zone of inhibition at 50000 µg/mL (Penicillium chrysogenum): 20 mm
CC[C@H](CO)NCc1ccccc1OC | > 23.9 µM |  |  |  |  |  |  |  | inactive |  | inactive | 15 mm | 11 mm | 13 mm | 10 mm | 11 mm | inactive | 11 mm | 10 mm |  | zone of inhibition at 50000 µg/mL (Bacillus subtilis): 10 mm; zone of inhibition at 50000 µg/mL (Saccharomyces cerevisiae): 16 mm
CC[C@H](CO)NC(=O)c1ccccc1Br | > 18.4 µM | inactive | inactive | inactive | inactive | inactive | inactive | inactive | inactive | inactive | inactive |  |  |  |  |  |  |  |  |  | diameter of the inhibition zone (DIZ) (Bacillus cereus): inactive; diameter of the inhibition zone (DIZ) (Micrococcus luteus [3]): inactive
CC[C@H](CO)N(Cc1cc2c(cc1Cl)OCO2)Cc1cc2c(cc1Cl)OCO2 | > 11.7 µM | inactive | inactive |  | inactive | inactive | inactive |  | inactive | inactive | inactive |  |  |  |  |  | inactive | 10 mm |  | 10 mm | diameter of the inhibition zone (DIZ) (Bacillus cereus): inactive
CC[C@H](CO)NS(=O)(=O)c1ccc(NC(C)=O)cc1 | > 17.5 µM | inactive | inactive | inactive | inactive | inactive | inactive | inactive | inactive | inactive |  |  |  |  |  |  | inactive |  |  |  | diameter of the inhibition zone (DIZ) (Bacillus cereus): inactive; diameter of the inhibition zone (DIZ) (Micrococcus luteus [3]): inactive
